# Hits are enriched below; roughly 12% of the tested compounds scored in any of these assays.
# MT stabilizer: microtubule stabilizers in HeLa cells, primary screen, imaging, high-content imaging; 200,000 compounds, 0.83% hits; AID 2205, 2009; HeLa tubulin immunostaining HCS, 24 h; share of cells brighter than vehicle mean+2SD; % tubulin-high responders, % at 10 µM;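 active = plate Z-score above 3 for both tubulin-high and condensed-nucleus cell shares, with cell loss under 80%, at 10 µM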;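 note: anti alpha tubulin signal scored within the nucleus-defined area of each cell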
# Dynein transport: inhibitors of GR-EGFP nuclear translocation, primary screen, dynein cargo transport inhibitor project, imaging, high-content, 3617.4 mouse cells. test concentration mostly 20 µM; stimulated with dexamethasone, 1 µM; active compounds read low. z-score, hits read low. 220,000 compounds, 0.47% hits;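 active = plate z-score of nuclear minus cytoplasmic receptor signal below a set negative limit, without overly bright fluorescence or cell loss, cut at about -3.5 in these data, passing the limit was not always enough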;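 note: z-score of nuclear minus cytoplasmic ring GR-EGFP intensity difference per well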
#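 Also added: dexamethasone, 1.0 µM final. Medium: tet-free, stripped-serum medium. Detection: fixed, Hoechst-stained cells imaged at 10x for EGFP. Read-out: nuclear-to-cytoplasmic GR-EGFP distribution per well. Times: induction 48 h, compound 1 h, agonist 30 min.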
# CHOP inhibitor: inhibitors of CHOP promoter induction, primary screen, cell-based, unfolded protein response, luciferase reporter | CHO-K1 CHOP-promoter luciferase, tunicamycin-induced, 15-18 h | inhibition, % at 10 µM | AID 2732, 2010 | 220,000 compounds, 3.8% hits;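 active = compounds that reduced the stress-induced luciferase reporter signal by more than about 70% of percent inhibition, limit read from the data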;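 note: 0% = tunicamycin plus vehicle and 100% = wells without tunicamycin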
# Autophagy mod: autophagy modulators in MEF cells, primary screen, imaging, high-content, MEF GFP-LC3 | MEF GFP-LC3 puncta imaging; test concentration mostly 10 µM | calls only at 10 µM (by protocol) | 190,000 compounds, 0.98% hits;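 active = percentage of spot-positive cells more than 3 SD above its plate mean, without a fluorescence outlier flag or 80% toxicity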;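 note: spot-positive cell cutoff set from DMSO-treated cells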
# Lmaj promast: Leishmania major promastigote growth inhibition, primary screen. Leishmania major promastigotes, resazurin fluorescence viability. inhibition, % at 10 µM. 200,000 compounds, 9% hits. AID 1063, 2008; in the data active = inhibition above about 50%;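 note: promastigotes grown with compound for 44 hours at 28 °C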
# b-catenin transl: modulators of beta-catenin nuclear translocation, primary screen, imaging, HeLa cells, immunofluorescence, high-content; AID 1665, 2009; 190,000 compounds, 0.3% hits; nuclear translocation activity, % at 5 µM;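 active = nuclear translocation activity above 50% at 5 µM, with a well cell count of 50 or more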;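 note: per-cell ratio of nuclear to cytoplasmic median beta-catenin stain intensity; plate controls were DMSO negative control for no effect and GSK-3 inhibitor IX positive control for full effect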
#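 System: Human HeLa cells, endogenous beta-catenin | Compound dosing: 5 µM primary, 0.02–20 µM confirmation | Timing: 24 h compound exposure at 37°C, 5% CO2 | Measured by: Fluorescence imaging of beta-catenin antibody stain plus DAPI | Read-out basis: % activation of per-cell nuclear versus cytoplasmic median beta-catenin signal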
# * hit, by the source's call; i = inactive; . = no result shown; + = active, no number.
SMILES,MT stabilizer,Dynein transport,CHOP inhibitor,Autophagy mod,Lmaj promast,b-catenin transl
CCC(C)Sc1nc2c(c(=O)[nH]1)C(c1cccs1)C1=C(CCCC1=O)N2 (stereo unspecified),5,1.1,82*,i,-2,0
CCCN1CCC(=NNc2ccc(S(=O)(=O)N3CCOCC3)cc2[N+](=O)[O-])CC1,14*,0.78,-15,i,100*,120*
Cc1nn(-c2ccccc2)c2sc(C(=O)N(CC(=O)NC3CCCC3)Cc3ccco3)cc12,40*,1.5,17,i,36,-2
Cc1c(C)n(Cc2ccccc2)c2ccc(C(=O)OCCN(C)C)cc12,3,-1.1,44,i,100*,-2
Oc1cccc(Nc2nc(NCC3CCCO3)c3ccccc3n2)c1 (stereo unspecified),5,-0.29,46,i,100*,.
Cc1csc(NC(=O)CSc2nnc(Cc3cccn3C)n2CCc2ccccc2)n1,2,-0.18,21,i,51*,-1
CC(C)(C)NC(=O)COC(=O)c1ccccc1OCC(=O)Nc1ccc(Br)cc1,3,0.23,69,i,-4,-2
CSc1nnc(-c2cnccn2)n1CCCN1CCCC1=O,3,0.71,25,i,-4,-6
CC1(C)CC(=O)C2=C(C1)NC1=C(C(=O)c3ccccc31)C2c1ccccc1 (stereo unspecified),4,0.19,14,i,89*,-1
COc1ccc(Nc2nc(C(F)(F)F)nc(C)c2C#N)cc1,5,-0.46,6,i,0,1
Nc1ccc(-c2nc3c(Cl)cc(N)cc3[nH]2)cc1,7,0.31,88*,i,12,.
COc1cccc(CNc2nc(-c3cccnc3)nc3ccccc23)c1,5,-0.81,28,i,76*,1
Cc1ccc(Nc2nnc(SCC(=O)Nc3cccnc3Cl)s2)cc1C,2,0.56,29,i,83*,1
COc1ccc(NC(=O)C(CC(C)C)NC(=O)C2CCC(C)CC2)c(OC)c1 (stereo unspecified),3,0.65,32,i,33,.
Cc1ccc(-c2nn(-c3ccccc3)cc2C2CC(c3ccccc3)=NN2C(=O)CCC(=O)O)cc1 (stereo unspecified),.,0.061,24,.,.,1
CC1OC(O[C@H]2CC[C@]3(C)C4C=C[C@]56OC[C@@]7(CC[C@@H](C)[C@H](C)C75)[C@H](O)C[C@@]6(C)[C@]4(C)CC[C@H]3C2(C)C)C(OC2OC(CO)C(O)C(O)C2OC2OCC(O)C(O)C2O)C(O)C1O (stereo partly specified),.,-2.3,100*,.,.,0
O=C(CSCCN1C(=O)c2ccccc2C1=O)Nc1ccc2ccccc2c1,3,0.065,10,i,-2,-2
CCCN1C2CCCC1CC(NC(=O)Nc1cccc(C(C)=O)c1)C2 (stereo unspecified),1,0.043,17,i,-5,1
Cc1ccc(C23CC4CC(CC(NC(=O)N5CCN(C)CC5)(C4)C2)C3)cc1,4,0.35,6,i,85*,1
CCOC(=O)CS(=O)(=O)c1nc(-c2ccccc2)cc(C(F)(F)F)n1,5,2.1,.,i,0,4
Cc1cc(NCCCN2CCOCC2)n2nc(C)c(-c3ccccc3)c2n1,3,0.66,-5,i,66*,-1
O=C(c1ccccc1)N1N=C(c2ccccc2)CC1c1ccccc1O (stereo unspecified),2,0.035,11,i,40,-3
COc1ccc(NC(=O)CN2CCN(Cc3ccc4c(c3)OCO4)CC2)cc1OC,2,-0.35,6,i,71*,2
O=C(CNC(=O)c1ccc(F)cc1)N/N=C/c1cc(Br)ccc1OCc1ccccc1,2,-0.73,32,i,96*,.
CCc1c(C)[nH]n(-c2nc(-c3ccccc3)cs2)c1=O,3,3,11,i,13,0
SMILES,MT stabilizer,Dynein transport,CHOP inhibitor,Autophagy mod,Lmaj promast,b-catenin transl
O=C(CSc1ncnc2ccccc12)NCc1ccc2c(c1)OCO2,3,0.73,-2,i,1,-2
Cc1ccc(-c2cc(C(F)(F)F)n3ncc(C(=O)N4CCCc5ccccc54)c3n2)cc1,4,-1.1,47,i,-5,-2
COc1ccccc1Nc1ncnc2c1cnn2-c1cccc(C)c1,4,3.6,-20,i,1,0
NS(=O)(=O)c1cccc(NC(=O)CN2CCN(Cc3ccc4c(c3)OCO4)CC2)c1,3,-0.95,10,i,53*,-1
CCOC(=O)c1c([N+](=O)[O-])c(C)[nH]c(=O)c1C#N,.,1.2,-9,.,.,4
N=c1c2ccccc2nnn1-c1cccc(C(F)(F)F)c1,5,0.69,6,i,-1,2
CCOC(=O)Cc1csc(NC(=O)c2cccs2)n1,3,1.1,15,i,-2,-2
COc1ccccc1Cn1cccc1C=O,1,-0.51,-16,+,-3,2
O=[N+]([O-])c1ccc(Sc2cccc[n+]2[O-])c2nonc12,.,10,108*,.,.,1
COc1cc(C(=O)N/N=C2\CCS(=O)(=O)c3ccc(F)cc32)cc(OC)c1OC,4,-0.88,73*,i,0,-2
CSc1ccccc1NC(=O)c1cc2ncc(Br)cn2n1,2,-1.1,-31,i,7,0
Cc1ccc(C(=O)N/N=C/c2ccc([N+](=O)[O-])s2)cc1,4,-1.5,70*,i,99*,3
O=C(/C=C/c1ccco1)Oc1cccc2cccnc12,.,0.16,-24,.,.,0
Cc1nn(-c2ccccc2)c(C)c1/C=N/NC(=O)CSc1nnc(SCc2ccc(Cl)cc2)s1,3,-0.27,29,i,2,0
Cc1ccccc1OCc1nc2ccccc2c(=O)n1NC(=O)c1ccco1,5,-0.42,27,i,-1,-5
O=C(CCC(=O)Nc1ccccc1)NNC(=O)C(c1ccccc1)c1ccccc1,2,0.45,-17,i,-2,0
O=C(CSc1ccccc1)N/N=C/c1ccccc1O,3,-1,34,i,-4,1
CCCS(=O)(=O)N1CCC(C(=O)NCCN2CCC(Cc3ccccc3)CC2)CC1,7,0.64,8,i,23,4
O=C(OCc1nnc(-c2ccc(Br)cc2)o1)c1cncc(Br)c1,3,3.2,3,i,10,-3
COc1cc(NC(=O)CN2CCN(Cc3ccc4c(c3)OCO4)CC2)cc(OC)c1,3,-0.086,2,i,86*,-3
CCOC(=O)C1CCCN(S(=O)(=O)c2ccc(F)c(C(=O)Nc3ccc(F)c(F)c3)c2)C1 (stereo unspecified),1,-1.3,76*,i,6,2
O=S(=O)(NCC(c1ccco1)N1CCN(c2ccc(F)cc2)CC1)c1ccc(F)cc1 (stereo unspecified),4,-0.55,68,i,75*,-4
CN(CC(=O)Nc1ccccc1C(=O)N1CCCC1)S(=O)(=O)c1ccc(Cl)cc1,2,0.68,4,i,-2,.
C/C(CC(=O)NCCN1CCOCC1)=N\NC(=O)c1ccncc1,.,-0.16,26,.,.,-1

# Compound activity (PubChem)
